Activity calls are given as the source filed them. The rule behind the calls is not given here.
Columns and labels:
[1] = system: HEK-293T; assay: Cytotoxicity against human HEK293T cells after 48 hrs by MTT assay; format: cell-based
Procedure, shortened: (§1)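 ATCC lines grown in DMEM or RPMI with 10% FBS and antibiotic-antimycotic, 37 °C, 5% CO2. Seeded at 3×10^4 cells/well, 24 h before dosing with vehicle (DMSO) controls. […] Cisplatin as reference.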

[2] = system: HeLa; assay: Cytotoxicity against human HeLa cells after 48 hrs by MTT assay; format: functional, cell-based; procedure, shortened: as §1
[3] = system: SK-OV-3; assay: Cytotoxicity against human SKOV3 cells after 48 hrs by MTT assay; format: functional, cell-based; details: SK-OV-3, 48 h; procedure, shortened: as §1
[4] = system: PC-3; assay: Cytotoxicity against human PC3 cells after 48 hrs by MTT assay; format: functional, cell-based; details: PC-3, 48 h; procedure, shortened: as §1
[5] = system: HT-1080; assay: Cytotoxicity against human HT1080 cells after 48 hrs by MTT assay; format: functional, cell-based; details: HT-1080, 48 h; procedure, shortened: as §1
[6] = system: SK-OV-3; assay: Cell cycle arrest in human SKOV3 cells assessed as decrease in cells at G0/G1 phase at 0.1 to 0.5 uM after 24 hrs by propidium iodide staining-based flow cytometric analysis; format: functional
Procedure, shortened: (§2)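 SKOV-3 cells (1×10^6/well) exposed 24 h, trypsinised, washed in PBS, fixed in 70% ethanol 30 min at 4 °C, stained 15 min in the dark at room temperature with PBS containing propidium iodide, Triton X and DNase-free RNase A. DNA content read by flow cytometry (15,000 events per methods; legend cites 10,000 cells). G0/G1, S and G2/M percentages taken from instrument software.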

[7] = system: SK-OV-3; assay: Induction of apoptosis in human SKOV3 cells assessed as increase in caspase3 activity at 0.2 uM using Ac-DEVDpNA as substrate pretreated for 24 hrs followed by substrate addition and measured for 2 hrs by colorimetric analysis relative to control; format: functional
Procedure, shortened: (§3)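 SKOV-3 cells (2×10^5/well) exposed 24 h, trypsinised, lysed 20 min, and lysate cleared at 15000 rpm for 10 min at 4 °C. Supernatant incubated with reaction buffer and Ac-DEVD-pNA 2 h at 37 °C, then read at 405 nm. Activity expressed as fold of untreated control (set to 1).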

[8] = system: SK-OV-3; assay: Induction of apoptosis in human SKOV3 cells assessed as disruption of mitochondrial membrane potential at 0.1 to 0.5 uM after 24 hrs by JC-1 dye-based fluorescence microscopic analysis; format: functional, cell-based
Procedure, shortened: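 SKOV-3 cells at 5×10^5 cells/mL, adhered overnight, exposed 24 h with DMSO-treated controls. Stained with JC-1 (5 µg/mL in PBS) 30 min at room temperature, washed, and imaged in red (J-aggregate) and green (monomer) channels by fluorescence microscopy at 20×.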

[9] = system: SK-OV-3; assay: Inhibition of spheroid growth in human SKOV3 cells at 0.5 uM after 72 hrs by phase contrast microscopic analysis; format: functional, cell-based
Procedure, shortened: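 SKOV-3 cells (5000/well) in ultra-low-attachment round-bottom wells, grown 2 days to form spheroids, then exposed for 72 h. Spheroid growth and surface area assessed by phase contrast microscopy.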

[10] = system: SK-OV-3; assay: Induction of oxidative stress in human SKOV3 cells assessed as ROS generation by measuring fluorescence intensity at 0.5 uM after 24 hrs by carboxy-H2DCFDA dye-based flow cytometric analysis (reference value: 100%); format: functional
Procedure, shortened: (§4)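 SKOV-3 cells (2×10^5/well) exposed 24 h, trypsinised, and loaded with 10 µM carboxy-H2DCFDA in PBS 15 min at room temperature in the dark. After washing, green DCF fluorescence was read by flow cytometry and expressed as % of control (100%).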

[11] = system: SK-OV-3; assay: Induction of apoptosis in human SKOV3 cells assessed as increase in pyknotic nuclei at 0.1 to 0.5 uM after 24 hrs by […] staining-based fluorescence microscopic analysis; format: functional, cell-based
Procedure, shortened: (§5)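 SKOV-3 cells on coverslips (5×10^5/well), adhered 24 h, then exposed 24 h. Fixed in 4% formaldehyde 10 min at 4 °C, stained with […] (5 µg/mL) 30 min at room temperature, and nuclear morphology scored by fluorescence microscopy (ex 350/em 460 nm, 20×).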

[12] = system: SK-OV-3; assay: Cell cycle arrest in human SKOV3 cells assessed as accumulation of cells at G2/M phase at 0.5 uM after 24 hrs by propidium iodide staining-based flow cytometric analysis (reference value: 14.7%); format: functional; procedure, shortened: as §2
[13] = system: SK-OV-3; assay: Cell cycle arrest in human SKOV3 cells assessed as accumulation of cells at G2/M phase at 0.2 uM after 24 hrs by propidium iodide staining-based flow cytometric analysis (reference value: 14.7%); format: functional; procedure, shortened: as §2
[14] = system: SK-OV-3; assay: Induction of apoptosis in human SKOV3 cells assessed as increase in caspase3 activity at 0.5 uM using Ac-DEVDpNA as substrate pretreated for 24 hrs followed by substrate addition and measured for 2 hrs by colorimetric analysis relative to control; format: functional; procedure, shortened: as §3
[15] = system: SK-OV-3; assay: Induction of apoptosis in human SKOV3 cells assessed as nuclear fragmentation at 0.1 to 0.5 uM after 24 hrs by […] staining-based fluorescence microscopic analysis; format: functional, cell-based; procedure, shortened: as §5
[16] = system: SK-OV-3; assay: Cell cycle arrest in human SKOV3 cells assessed as accumulation of cells at S phase at 0.5 uM after 24 hrs by propidium iodide staining-based flow cytometric analysis (reference value: 5%); format: functional; procedure, shortened: as §2
[17] = species on record: Homo sapiens; assay: Inhibition of F-actin polymerization in human SKOV3 cells assessed as decrease in F-actin extensions at 0.1 to 0.5 uM after 24 hrs by rhodamine-phalloidin/[…] staining-based confocal fluorescence microscopic analysis; format: cell-based
Procedure, shortened: (§6)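 SKOV-3 cells (1×10^6/well) on coverslips, grown 24 h, then exposed 24 h. Washed, fixed in 4% paraformaldehyde in PBS, stained with rhodamine-phalloidin (F-actin) and […] (nuclei), mounted in anti-fade medium, and imaged by confocal microscopy at 20×.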

[18] = system: SK-OV-3; assay: Induction of oxidative stress in human SKOV3 cells assessed as ROS generation by measuring fluorescence intensity at 0.1 uM after 24 hrs by carboxy-H2DCFDA dye-based flow cytometric analysis (reference value: 100%); format: functional; procedure, shortened: as §4
[19] = system: SK-OV-3; assay: Cell cycle arrest in human SKOV3 cells assessed as accumulation of cells at G2/M phase at 0.1 uM after 24 hrs by propidium iodide staining-based flow cytometric analysis (reference value: 14.7%); format: functional; procedure, shortened: as §2
[20] = system: SK-OV-3; assay: Cell cycle arrest in human SKOV3 cells assessed as accumulation of cells at S phase at 0.1 uM after 24 hrs by propidium iodide staining-based flow cytometric analysis (reference value: 5%); format: functional; procedure, shortened: as §2
[21] = system: SK-OV-3; assay: Induction of apoptosis in human SKOV3 cells assessed as chromatin condensation at 0.1 to 0.5 uM after 24 hrs by […] staining-based fluorescence microscopic analysis; format: functional, cell-based; procedure, shortened: as §5
[22] = species on record: Homo sapiens; assay: Inhibition of F-actin polymerization in human SKOV3 cells assessed as induction of stress fibers disruption around nucleus at 0.1 to 0.5 uM after 24 hrs by rhodamine-phalloidin/[…] staining-based confocal fluorescence microscopic analysis; format: cell-based; procedure, shortened: as §6
[23] = system: SK-OV-3; assay: Cell cycle arrest in human SKOV3 cells assessed as accumulation of cells at S phase at 0.2 uM after 24 hrs by propidium iodide staining-based flow cytometric analysis (reference value: 5%); format: functional; procedure, shortened: as §2
[24] = system: SK-OV-3; assay: Induction of apoptosis in human SKOV3 cells assessed as increase in horse shoe shaped nuclei at 0.1 to 0.5 uM after 24 hrs by […] staining-based fluorescence microscopic analysis; format: functional, cell-based; procedure, shortened: as §5
[25] = system: SK-OV-3; assay: Induction of oxidative stress in human SKOV3 cells assessed as ROS generation by measuring fluorescence intensity at 0.2 uM after 24 hrs by carboxy-H2DCFDA dye-based flow cytometric analysis (reference value: 100%); format: functional; procedure, shortened: as §4
[26] = system: SK-OV-3; assay: Induction of oxidative stress in human SKOV3 cells assessed as ROS generation by measuring fluorescence intensity at 0.1 to 0.5 uM after 24 hrs by carboxy-H2DCFDA dye-based flow cytometric analysis relative to untreated control; format: functional; procedure, shortened: as §4
[27] = system: SK-OV-3; assay: Induction of apoptosis in human SKOV3 cells assessed as increase in caspase3 activity at 0.1 uM using Ac-DEVDpNA as substrate pretreated for 24 hrs followed by substrate addition and measured for 2 hrs by colorimetric analysis relative to control; format: functional; procedure, shortened: as §3
[28] = Selectivity index, ratio of IC50 for cytotoxicity against human HEK293T cells to IC50 for cytotoxicity against human SKOV3 cells after 48 hrs by MTT assay; format: toxicity, cell-based; details: HEK293T cells versus SKOV3 cells, read-out: Ratio IC50

## COc1ccc(C2C3=C(CCCC3=O)Nc3c2c2cc(OC)c(OC)cc2c2cc(OC)c(OC)cc32)cc1OC (stereo not drawn)
[1]
  IC50: > 50 µM
[2]
  IC50: > 50 µM
[3]
  IC50: 11.5 µM
[4]
  IC50: > 50 µM
[5]
  IC50: 25.7 µM

## COc1cc2c3c(c4cc(OC)c(OC)cc4c2cc1OC)C(c1cccc(C(F)(F)F)c1)C1=C(CCCC1=O)N3 (stereo not drawn)
[6]
  Activity: Active
[7]
  fold change (FC): 2.45
[1]
  IC50: 18.5 µM
[8]
  Activity: Active
[9]
  inhibition: Active
[2]
  IC50: 4.38 µM
[10]
  Activity: 204.76%
[11]
  Activity: Active
[3]
  IC50: 0.24 µM
[12]
  Activity: 37.9%
[4]
  IC50: 11.8 µM
[13]
  Activity: 33.5%
[14]
  fold change (FC): 3.78
[15]
  Activity: Active
[16]
  Activity: 14.1%
[17]
  inhibition: Active
[5]
  IC50: 3.89 µM
[18]
  Activity: 128.5%
[19]
  Activity: 22.6%
[20]
  Activity: 2.3%
[21]
  Activity: Active
[22]
  inhibition: Active
[23]
  Activity: 19.3%
[24]
  Activity: Active
[25]
  Activity: 150.3%
[26]
  fold change (FC): 2
[27]
  fold change (FC): 1.58
[28]
  selectivity ratio at 48 h: 77

## COc1cc2c3c(c4cc(OC)c(OC)cc4c2cc1OC)C(c1cc(OC)c(OC)c(OC)c1)C1=C(CC(C)(C)CC1=O)N3 (stereo not drawn)
[1]
  IC50: 29.2 µM
[2]
  IC50: 12.1 µM
[3]
  IC50: 10.8 µM
[4]
  IC50: 8.9 µM
[5]
  IC50: 16.3 µM

## COc1cc2c3c(c4cc(OC)c(OC)cc4c2cc1OC)C(c1ccc(C(C)C)cc1)C1=C(CCCC1=O)N3 (stereo not drawn)
[1]
  IC50: 41.5 µM
[2]
  IC50: 13.6 µM
[3]
  IC50: 4.81 µM
[4]
  IC50: 5.67 µM
[5]
  IC50: 11.7 µM

## COc1cc2c3c(c4cc(OC)c(OC)cc4c2cc1OC)C(c1ccc(C(C)C)cc1)C1=C(CC(C)(C)CC1=O)N3 (stereo not drawn)
[1]
  IC50: 25.7 µM
[2]
  IC50: > 50 µM
[3]
  IC50: 11.5 µM
[4]
  IC50: > 50 µM
[5]
  IC50: 32.3 µM

## COc1cc2c3c(c4cc(OC)c(OC)cc4c2cc1OC)C(c1ccc(C)cc1)C1=C(CCCC1=O)N3 (stereo not drawn)
[1]
  IC50: 38.9 µM
[2]
  IC50: 4.79 µM
[3]
  IC50: 1.62 µM
[4]
  IC50: 7.17 µM
[5]
  IC50: 5.63 µM

## COc1cc2c3c(c4cc(OC)c(OC)cc4c2cc1OC)C(c1ccc(Cl)cc1)C1=C(CC(C)(C)CC1=O)N3 (stereo not drawn)
[1]
  IC50: > 50 µM
[2]
  IC50: 38.8 µM
[3]
  IC50: 15.9 µM
[4]
  IC50: > 50 µM
[5]
  IC50: 30.1 µM

## COc1ccc(C2C3=C(CCCC3=O)Nc3c2c2cc(OC)c(OC)cc2c2cc(OC)c(OC)cc32)cc1 (stereo not drawn)
[1]
  IC50: 28.3 µM
[2]
  IC50: 2.62 µM
[3]
  IC50: 0.61 µM
[4]
  IC50: 5.79 µM
[5]
  IC50: 2.62 µM

## COc1cc2c3c(c4cc(OC)c(OC)cc4c2cc1OC)C(c1cccc2ccccc12)C1=C(CCCC1=O)N3 (stereo not drawn)
[1]
  IC50: 14.4 µM
[2]
  IC50: 6.87 µM
[3]
  IC50: 2.67 µM
[4]
  IC50: 5.31 µM
[5]
  IC50: 3.83 µM
